Experimental findings from ChEMBL document CHEMBL1123282, “Antiinflammatory activity of substituted 6-hydroxypyrimido[2,1-f]purine-2,4,8(1H,3H,9H)-triones. Atypical nonsteroidal antiinflammatory agents” (J Med Chem, 1986) are described below.

Data set [1] in a line: Plasma level data at a dose of 20 mg/kg, po after 0.25 hr. In kind it is ADME, organism-based. Set-up: dose 20 mg/kg, route oral. To be noted: read-out: Plasma level. In a few lines: (§1)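 Male Lewis rats get a single iv or oral dose of the sodium salt, suspended in 0.4% (w/v) methyl cellulose. Plasma drug levels are measured by HPLC at the timed points and given as mean ± SD, n = 3.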

Data set [2] has as its system Rattus norvegicus. Briefly: Compound was tested in vivo for antiinflammatory activity against chronic adjuvant arthritic rat by therapeutic inhibition 2 degree paw after peroral administration of 30 mg/kg of dose. In kind it is functional. Particulars: route oral.
A short description of data set [3]: Plasma level data at a dose of 20 mg/kg, iv after 0.25 hr. In kind it is ADME, organism-based. Set-up: dose 20 mg/kg, route intravenous. To be noted: read-out: Plasma level. In a few lines:
as §1

Data set [4] deals with Rattus norvegicus. Briefly: Compound was tested for intestinal Ulcerogenic effect in rats, activity expressed as lesion score at a dose of 30 mg/kg. The class given is functional. In a few lines: (§2)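 Normal fed rats were gavaged once daily for three consecutive days at 10–300 mg/kg and killed 24 h after the last dose. Intestines were examined for ulcers, recording incidence per group of 8 and a lesion score (±SE).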

Data set [5] concerns Rattus norvegicus. In words: Compound was tested for intestinal Ulcerogenic effect in rats at a dose of 30 mg/kg. The class given is functional. In a few lines:
as §2

For data set [6], the system named is Rattus norvegicus. In words: Compound was tested in vivo for antiinflammatory activity against chronic adjuvant arthritic rat by therapeutic inhibition 1 degree paw after peroral administration of 3.3 mg/kg of dose. To be noted: route oral. In kind it is functional.
The subject of data set [7] is Rattus norvegicus. Briefly: Compound was tested for gastric Ulcerogenic effect in rats, activity expressed as lesion length at a dose of 300 mg/kg.
Data set [8] concerns Rattus norvegicus. Briefly: Compound was tested for intestinal Ulcerogenic effect in rats at a dose of 10 mg/kg. The class given is functional. In a few lines:
as §2

The test system of data set [9] is Rattus norvegicus. Briefly: Compound was tested for intestinal Ulcerogenic effect in rats, activity expressed as lesion score at a dose of 100 mg/kg. The class given is functional. In a few lines: as §2
The test system of data set [10] is Rattus norvegicus. Briefly: Compound was tested in vivo for antiinflammatory activity against chronic adjuvant arthritic rat by therapeutic inhibition 1 degree paw after peroral administration of 10 mg/kg of dose. In kind it is functional. To be noted: route oral.
For data set [11], the system named is Rattus norvegicus. Briefly: Compound was tested for intestinal Ulcerogenic effect in rats, activity expressed as ulcer incidence at a dose of 30 mg/kg. The class given is functional. In a few lines: as §2
Data set [12] deals with Rattus norvegicus. In words: Compound was tested for intestinal Ulcerogenic effect in rats, activity expressed as lesion score at a dose of 10 mg/kg. The class given is functional. In a few lines: as §2
The nature of data set [13]: Plasma level data at a dose of 20mg/kg, po after 6 hr. To be noted: read-out: Plasma level. In kind it is ADME, organism-based. In short, it runs like this: as §1
Data set [14] has as its system Rattus norvegicus. Briefly: Compound was tested for gastric Ulcerogenic effect in rats, activity expressed as lesion length at a dose of 100 mg/kg.
A further data set has as its target T1, Cyclooxygenase (Rattus norvegicus, UniProt P35355+Q63921).
T1 sequence (P35355 whole entry): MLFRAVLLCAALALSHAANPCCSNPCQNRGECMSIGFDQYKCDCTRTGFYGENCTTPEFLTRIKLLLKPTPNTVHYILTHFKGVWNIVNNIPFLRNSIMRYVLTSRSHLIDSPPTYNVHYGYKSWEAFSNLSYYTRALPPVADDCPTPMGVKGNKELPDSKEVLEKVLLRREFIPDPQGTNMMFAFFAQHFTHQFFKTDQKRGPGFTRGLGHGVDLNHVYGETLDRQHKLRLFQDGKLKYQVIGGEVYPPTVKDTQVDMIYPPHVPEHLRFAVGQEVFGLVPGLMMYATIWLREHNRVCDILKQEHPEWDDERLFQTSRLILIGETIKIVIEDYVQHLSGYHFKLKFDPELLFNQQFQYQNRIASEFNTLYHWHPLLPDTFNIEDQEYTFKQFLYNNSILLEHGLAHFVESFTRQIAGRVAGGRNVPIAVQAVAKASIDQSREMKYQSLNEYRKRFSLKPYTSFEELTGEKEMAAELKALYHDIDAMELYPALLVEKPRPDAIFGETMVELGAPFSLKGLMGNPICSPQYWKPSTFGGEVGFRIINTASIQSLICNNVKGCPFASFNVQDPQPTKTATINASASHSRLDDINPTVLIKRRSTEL
T1 sequence (Q63921 whole entry): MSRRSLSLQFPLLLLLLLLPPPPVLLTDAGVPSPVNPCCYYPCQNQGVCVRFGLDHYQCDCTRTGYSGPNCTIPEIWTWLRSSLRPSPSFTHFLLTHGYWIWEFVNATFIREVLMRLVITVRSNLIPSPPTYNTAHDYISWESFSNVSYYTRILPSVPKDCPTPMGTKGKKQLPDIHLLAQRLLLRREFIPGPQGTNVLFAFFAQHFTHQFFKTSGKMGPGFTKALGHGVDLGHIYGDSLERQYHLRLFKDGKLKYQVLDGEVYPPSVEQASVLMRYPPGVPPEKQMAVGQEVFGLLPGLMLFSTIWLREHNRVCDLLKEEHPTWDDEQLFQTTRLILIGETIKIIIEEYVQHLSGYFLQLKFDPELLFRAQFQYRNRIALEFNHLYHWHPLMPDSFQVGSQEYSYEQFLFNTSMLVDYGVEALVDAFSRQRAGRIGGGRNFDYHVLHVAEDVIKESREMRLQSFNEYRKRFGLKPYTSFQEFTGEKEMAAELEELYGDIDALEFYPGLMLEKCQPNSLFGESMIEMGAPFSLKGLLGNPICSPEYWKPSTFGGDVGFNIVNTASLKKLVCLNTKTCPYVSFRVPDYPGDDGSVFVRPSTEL
Briefly: In vitro inhibitory activity against Prostaglandin G/H synthase in rat neutrophils.

Data set [15] concerns Rattus norvegicus. Briefly: Compound was tested in vivo for antiinflammatory activity against chronic adjuvant arthritic rat by therapeutic inhibition 1 degree paw after peroral administration of 30 mg/kg of dose. In kind it is functional. To be noted: route oral.
Data set [16] relates to Rattus norvegicus. Briefly: Compound was tested in vivo for antiinflammatory activity against chronic adjuvant arthritic rat by therapeutic inhibition 2 degree paw after peroral administration of 3.3 mg/kg of dose. In kind it is functional. Particulars: route oral.
Data set [17] relates to Rattus norvegicus. In words: Compound was tested for intestinal Ulcerogenic effect in rats, activity expressed as ulcer incidence at a dose of 10 mg/kg. In kind it is functional. In a few lines: as §2
The subject of data set [18] is Rattus norvegicus. Briefly: Compound was tested for intestinal ulcerogenic effect in rats, activity expressed as ulcer incidence at a dose of 100 mg/kg. In kind it is functional. In short, it runs like this:
as §2

In data set [19] the test system is Rattus norvegicus. Briefly: Compound was tested in vivo for antiinflammatory activity against chronic adjuvant arthritic rat by prophylactic inhibition 1 degree paw after peroral administration of 36 mg/kg of dose. To be noted: po.
Data set [20] concerns Rattus norvegicus. Briefly: Compound was tested for intestinal ulcerogenic effect in rats at a dose of 300 mg/kg. In kind it is functional. In a few lines:
as §2

Data set [21] concerns Rattus norvegicus. Briefly: Compound was tested for intestinal Ulcerogenic effect in rats at a dose of 300 mg/kg. The class given is functional. In a few lines:
as §2

Data set [22] in a line: Plasma level data at a dose of 36 mg/kg, po after 4 hr. More on the design: dose 36 mg/kg, route oral. To be noted: read-out: Plasma level. In kind it is ADME, organism-based. In short, it runs like this:
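Male Lewis rats given a single po dose of the sodium salt suspended in 0.4% (w/v) methyl cellulose. Plasma drug levels measured by HPLC at set times up to 12 h; values are mean ± SD, n = 3.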

Data set [23] can be described thus: Plasma level data at a dose of 36 mg/kg, po after 1 hr. In kind it is ADME, organism-based. Set-up: dose 36 mg/kg, route oral. Particulars: read-out: Plasma level. In short, it runs like this:
as §1

The nature of data set [24]: Plasma level data at a dose of 36 mg/kg, iv after 12 hr. Set-up: dose 36 mg/kg, route intravenous. To be noted: read-out: Plasma level. The class given is ADME, organism-based. In short, it runs like this: as §1
The test system of data set [25] is Rattus norvegicus. Briefly: C(compound) was tested for intestinal Ulcerogenic effect in rats at a dose of 30 mg/kg. In kind it is functional. In short, it runs like this: as §2
Data set [26] relates to Rattus norvegicus. Briefly: Compound was tested in vivo against chronic adjuvant arthritic rat by therapeutic inhibition 2 degree paw. Relative potency with respect to (8-Benzyl-5-hydroxy-1,3-dimethyl-6-propyl-1H,8H-1,3,4b,8,9-pentaaza-fluorene-2,4,7-trione). In kind it is functional.

Turning to `CC(C)=CCc1c(O)n(Cc2ccccc2)c2nc3c(c(=O)n(C)c(=O)n3C)n2c1=O`, the concentration at 0.25 h in data set [1] came out at 2400 ng/mL; in [3], 95100 ng/mL. For the same compound, the inhibition in vivo at 30 mg/kg is 83% in the data set on Rattus norvegicus [2] and 63% with Rattus norvegicus [15]. Also, the Lesion score with Rattus norvegicus [4] came out at 0 mm rat-1. Further, the Ulcer incidence in the data set with Rattus norvegicus [5], in the data set with Rattus norvegicus [8], with Rattus norvegicus [11] and with Rattus norvegicus [17] was 0 number/group throughout. In addition, the inhibition in vivo at 3.3 mg/kg in the data set on Rattus norvegicus [6] was 24%; with Rattus norvegicus [16] it was 42%. Moreover, the Length was determined as 9.6 mm rat-1 with Rattus norvegicus [7] and 1 mm rat-1 in the data set with Rattus norvegicus [14]. Also, the Lesion length in the data set on Rattus norvegicus [9] came to 0.1 mm rat-1; in the data set with Rattus norvegicus [12], 0 mm rat-1. In the data set with Rattus norvegicus [10], the inhibition in vivo at 10 mg/kg is 54%. In addition, the concentration at 6 h in data set [13] worked out at 37000 ng/mL. The compound further displayed an IC50 against Cyclooxygenase of 2 µM.
`CC(C)=CCc1c(O)n(Cc2ccc(F)cc2)c2nc3c(c(=O)n(C)c(=O)n3C)n2c1=O`: the inhibition in vivo at 30 mg/kg in the data set on Rattus norvegicus [2] was 87%; with Rattus norvegicus [15], 59%. Also, the Ulcer incidence in the data set on Rattus norvegicus [5] stood at 0 number/group; in the data set on Rattus norvegicus [18], 0 number/group; with Rattus norvegicus [20], 2 number/group. Further, the inhibition in vivo at 3.3 mg/kg stood at 21% with Rattus norvegicus [6] and 43% in the data set with Rattus norvegicus [16]. Moreover, the inhibition in vivo at 10 mg/kg in the data set with Rattus norvegicus [10] amounted to 38%. The inhibition in vivo at 36 mg/kg in the data set with Rattus norvegicus [19] amounted to 44%. The compound also registered a half-inhibitory concentration (IC50) at Cyclooxygenase of 4.2 µM.
For the compound `CCCc1c(O)n(Cc2ccc(F)cc2)c2nc3c(c(=O)n(C)c(=O)n3C)n2c1=O`, the Ulcer incidence with Rattus norvegicus [21], in the data set on Rattus norvegicus [8], with Rattus norvegicus [11], with Rattus norvegicus [25] and with Rattus norvegicus [17] was 0 number/group each time. The concentration at 4 h in [22] came out at 41800 ng/mL. This compound also displayed a Lesion score in the data set on Rattus norvegicus [4] of 0 mm rat-1. The Length in the data set with Rattus norvegicus [7] is given as 0 mm rat-1; with Rattus norvegicus [14], 0.2 mm rat-1. Moreover, in data set [23], the concentration at 1 h came out at 23100 ng/mL. The Lesion length in the data set on Rattus norvegicus [9] and in the data set with Rattus norvegicus [12] was 0 mm rat-1 throughout. In addition, in [24], the concentration at 12 h worked out at 88300 ng/mL. Also, the inhibition in vivo at 36 mg/kg in the data set on Rattus norvegicus [19] turned out to be 60%. In addition, the Relative potency with Rattus norvegicus [26] is 0.9.

A word on the inhibition in vivo: it is the drop in the measured response relative to a control, in per cent. As a reminder, the IC50 is the concentration needed to halve the response being measured. Higher therefore signals a need for much substance.
